Converted amounts (≈) assume the structure as drawn.
Experiments:
[1] = Selectivity index, ratio of CC50 for cytotoxicity against human SH-SY5Y cells to EC50 for anti-amoebic activity against Naegleria fowleri Nf69 (ATCC 30215) assessed as inhibition of amoeba growth; assay type: toxicity, cell-based; details: for selectivity ratio: SH-SY5Y cells, read-out: Ratio CC50/EC50
Naegleria fowleri = assay: Anti-ameobic activity against Naegleria fowleri Nf69 (ATCC 30215) trophozoites assessed as inhibition of amoeba growth incubated for 48 hrs by CellTiter-Glo assay; assay type: functional, organism-based
Outline: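 Axenic Nf69 trophozoites were seeded at 1 × 10^4 cells/mL in Nelson's complete medium with 10% heat-inactivated FBS. Compound was added at 20 to 0.375 μM (lower ranges for very potent compounds), with vehicle controls, for 48 h at 37 °C and 5% CO2. CellTiter-Glo luminescence gave % growth inhibition versus controls, and triplicate means were fitted to dose–response curves for EC50.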

SH-SY5Y = assay: Cytotoxicity against human SH-SY5Y cells assessed as reduction in cell viability incubated for 72 hrs by CellTiter-Glo assay; assay type: toxicity, cell-based; details: sh-sy5y, 72 h
Outline: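 SH-SY5Y cells at 2000 per well attached overnight at 37 °C. Compound from 20 mM DMSO stocks was added in triplicate as a dose series starting at 20 μM, with doxorubicin as positive control.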

[2] = Metabolic stability in CD-1 mouse liver microsomes assessed as half-life incubated for 60 mins by LC-MS/MS analysis; assay type: ADME, Microsome; details: 1 h
Outline: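 Half-life measured in CD-1 mouse liver microsomes with NADPH over a 60 min exposure.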

[3] = Kinetic solubility of compound at pH 7.4 incubated for 24 hrs by HPLC analysis; assay type: physicochemical; details: buffer, pH 7.4, read-out: Kinetic_solubility
[4] = Naegleria fowleri, Nf69 (ATCC 30215), 48 h

Structure (SMILES) | EC50 (Naegleria fowleri; [4]) | CC50 (SH-SY5Y) | also measured
CN(C)CCN1CCC[C@@H]2c3nc4cc(Cl)c(Cl)cc4c(=O)n3CC[C@H]21 (racemic) | 0.18 µM | 8 µM | selectivity ratio [1]: 44
COc1cc2nc3n(c(=O)c2cc1Cl)CC[C@@H]1[C@H]3CCCN1C (racemic) | 0.38 µM | – | –
Cc1ccc2nc3n(c(=O)c2c1)CC[C@@H]1[C@@H]3CCCN1C (racemic) | 3.1 µM | – | –
O=c1c2cc(Cl)c(Cl)cc2nc2n1CC[C@@H]1[C@@H]2CCCN1Cc1ccccn1 (racemic) | 2.53 µM | > 20 µM | –
CC(C)NCCN1CCC[C@@H]2c3nc4cc(Cl)c(Cl)cc4c(=O)n3CC[C@H]21 (racemic) | 0.13 µM | 6.4 µM | selectivity ratio [1]: 49
CN(C)C(=O)CN1CCC[C@@H]2c3nc4cc(Cl)c(Cl)cc4c(=O)n3CC[C@H]21 (racemic) | 0.3 µM | > 20 µM | –
CN1CCC[C@@H]2c3nc4cc(F)ccc4c(=O)n3CC[C@H]21 (racemic) | > 10 µM | > 20 µM | –
CN1CCC[C@@H]2c3nc4ccccc4c(=O)n3CC[C@H]21 (racemic) | > 10 µM | > 20 µM | –
O=C(c1ccccc1)N1CCC[C@@H]2c3nc4cc(Cl)c(Cl)cc4c(=O)n3CC[C@H]21 (racemic) | > 10 µM | > 20 µM | –
O=C(C1CCOCC1)N1CCC[C@@H]2c3nc4cc(Cl)c(Cl)cc4c(=O)n3CC[C@H]21 (racemic) | > 10 µM | > 20 µM | –
CN1CCC[C@H]2c3nc4ccc(C(F)(F)F)cc4c(=O)n3CC[C@H]21 (racemic) | 0.95 µM | – | –
COc1cc2nc3n(c(=O)c2cc1Cl)CC[C@@H]1[C@@H]3CCCN1CC(C)C | – | > 20 µM | Ratio CC50/EC50 [1]: > 32.3; EC50 (Naegleria fowleri): 0.62 µM
Cc1cccc2nc3n(c(=O)c12)CC[C@@H]1[C@@H]3CCCN1C (racemic) | > 10 µM | > 20 µM | –
COc1cc2nc3n(c(=O)c2cc1Cl)CC[C@@H]1[C@@H]3CCCN1CC(C)C (racemic) | – | 1.8 µM | Ratio CC50/EC50 [1]: 10.6; EC50 (Naegleria fowleri): 0.17 µM
CN1CCC[C@H]2c3nc4cc(Cl)c(C(F)(F)F)cc4c(=O)n3CC[C@H]21 (racemic) | 0.27 µM | > 20 µM | –
COc1cc(Cl)cc2c(=O)n3c(nc12)[C@H]1CCCN(C)[C@@H]1CC3 (racemic) | > 10 µM | > 20 µM | –
CN1CCC[C@@H]2c3nc4cc(C(F)(F)F)ccc4c(=O)n3CC[C@H]21 (racemic) | 0.99 µM | – | –
CN1CCC[C@@H]2c3nc4cc(Cl)ccc4c(=O)n3CC[C@H]21 (racemic) | 6 µM | > 20 µM | –
CN1CCC[C@@H]2c3nc4cc(-c5ccccc5)c(Cl)cc4c(=O)n3CC[C@H]21 (racemic) | 2.1 µM | 9.4 µM | –
CN1CCC[C@@H]2c3nc4ccc(C#N)cc4c(=O)n3CC[C@H]21 (racemic) | 0.67 µM | – | –
CN1CCC[C@H]2c3nc4ccc(F)cc4c(=O)n3CC[C@H]21 (racemic) | > 10 µM | – | –

Structure (SMILES) | EC50 (Naegleria fowleri; [4]) | CC50 (SH-SY5Y) | also measured
CN1CCC[C@H]2c3nc4cc(Cl)c(Cl)cc4c(=O)n3CC[C@H]21 (racemic) | 0.26 µM | – | –
COc1cc2nc3n(c(=O)c2cc1C#N)CC[C@@H]1[C@@H]3CCCN1C (racemic) | 3.8 µM | > 20 µM | –
O=c1c2cc(Cl)c(Cl)cc2nc2n1CC[C@@H]1[C@@H]2CCCN1Cc1ccncc1 (racemic) | 0.48 µM | > 20 µM | –
CC(C)OCCN1CCC[C@@H]2c3nc4cc(Cl)c(Cl)cc4c(=O)n3CC[C@H]21 (racemic) | 0.0004 µM | > 20 µM | t1/2 [2]: 9.8 min
COc1cc2nc3n(c(=O)c2cc1Cl)CC[C@@H]1[C@@H]3CCCN1C (racemic) | 0.43 µM | > 20 µM | –
Cc1cccc2nc3n(c(=O)c12)CC[C@@H]1[C@H]3CCCN1C (racemic) | > 10 µM | – | –
CN1CCC[C@H]2c3nc4cccc(Cl)c4c(=O)n3CC[C@H]21 (racemic) | > 10 µM | – | –
COc1ccc2nc3n(c(=O)c2c1)CC[C@@H]1[C@H]3CCCN1C (racemic) | > 10 µM | > 20 µM | –
O=C(N1CCOCC1)N1CCC[C@@H]2c3nc4cc(Cl)c(Cl)cc4c(=O)n3CC[C@H]21 (racemic) | > 10 µM | > 20 µM | –
COc1ccc2c(=O)n3c(nc2c1)[C@H]1CCCN(C)[C@@H]1CC3 (racemic) | 1.5 µM | > 20 µM | –
O=c1c2cc(Cl)c(Cl)cc2nc2n1CC[C@@H]1[C@@H]2CCCN1Cc1cccnc1 (racemic) | 0.0002 µM | > 20 µM | t1/2 [2]: 21.9 min
CN1CCC[C@H]2c3nc4cnccc4c(=O)n3CC[C@H]21 (racemic) | > 10 µM | – | –
CN1CCC[C@H]2c3nc4ccc(Cl)cc4c(=O)n3CC[C@H]21 (racemic) | 2.2 µM | – | –
CN1CCC[C@H]2c3nc4ccc(C(F)(F)F)cc4c(=O)n3CC[C@@H]21 | 4.3 µM | – | selectivity ratio [1]: > 4.7
COc1cc2nc3n(c(=O)c2cc1Cl)CC[C@@H]1[C@@H]3CCCN1Cc1cccnc1 (racemic) | 0.12 µM | > 20 µM | selectivity ratio [1]: > 167; solubility kinetic at 24 h [3]: 3.8 µM (≈ 1.56 µg/mL)
CN1CCC[C@@H]2c3nc4cnccc4c(=O)n3CC[C@H]21 (racemic) | > 10 µM | – | –
O=c1c2cc(Cl)c(Cl)cc2nc2n1CC[C@@H]1[C@@H]2CCCN1Cc1cnccn1 (racemic) | 0.05 µM | > 20 µM | –
COCCN1CCC[C@@H]2c3nc4cc(Cl)c(Cl)cc4c(=O)n3CC[C@H]21 (racemic) | 0.023 µM | 10 µM | selectivity ratio [1]: 435; t1/2 [2]: 17 min
CN1CCC[C@H]2c3nc4cc(Cl)ccc4c(=O)n3CC[C@H]21 (racemic) | > 10 µM | – | –
O=c1c2cc(Cl)c(Cl)cc2nc2n1CC[C@H]1NCCC[C@H]21 (racemic) | 1.6 µM | > 20 µM | –
CN1CCC[C@H]2c3nc4cc(F)ccc4c(=O)n3CC[C@H]21 (racemic) | > 10 µM | – | –

Structure (SMILES) | EC50 (Naegleria fowleri; [4]) | CC50 (SH-SY5Y) | also measured
CC(C)(C)C(=O)N1CCC[C@@H]2c3nc4cc(Cl)c(Cl)cc4c(=O)n3CC[C@H]21 (racemic) | > 10 µM | > 20 µM | –
CN1CCC[C@H]2c3nc4cc(C(F)(F)F)ccc4c(=O)n3CC[C@H]21 (racemic) | 6.9 µM | > 20 µM | –
CN1CCC[C@@H]2c3nc4ccc(F)cc4c(=O)n3CC[C@H]21 (racemic) | > 10 µM | > 20 µM | –
O=c1c2cc(Cl)c(Cl)cc2nc2n1CC[C@@H]1[C@@H]2CCCN1Cc1ccccc1 (racemic) | 0.72 µM | > 20 µM | –
CN1CCC[C@H]2c3nc4ccccc4c(=O)n3CC[C@H]21 (racemic) | > 10 µM | – | –
CN1CCC[C@@H]2c3nc4cccc(Cl)c4c(=O)n3CC[C@H]21 (racemic) | > 10 µM | > 20 µM | –
CC(C)CN1CCC[C@@H]2c3nc4cc(Cl)c(Cl)cc4c(=O)n3CC[C@H]21 (racemic) | 0.007 µM | > 20 µM | t1/2 [2]: 19.7 min
CC(C)N1CCC[C@@H]2c3nc4cc(Cl)c(Cl)cc4c(=O)n3CC[C@H]21 (racemic) | 0.04 µM | > 20 µM | t1/2 [2]: 41.1 min
CN1CCC[C@H]2c3nc4ccc(C#N)cc4c(=O)n3CC[C@H]21 (racemic) | 2.1 µM | > 20 µM | –
COc1cc(Cl)cc2c(=O)n3c(nc12)[C@@H]1CCCN(C)[C@@H]1CC3 (racemic) | > 10 µM | – | –
CN1CCC[C@H]2c3nc4cc(Cl)c(Cl)cc4c(=O)n3CC[C@@H]21 | 2.6 µM | – | selectivity ratio [1]: > 7.7
O=c1c2cc(Cl)c(Cl)cc2nc2n1CC[C@@H]1[C@@H]2CCCN1CC1CC1 (racemic) | 0.002 µM | 4.8 µM | selectivity ratio [1]: 2400; t1/2 [2]: 18.3 min
Cc1ccc2nc3n(c(=O)c2c1)CC[C@@H]1[C@H]3CCCN1C (racemic) | 2.8 µM | > 20 µM | –
CN1CCC[C@@H]2c3nc4cc(Cl)c(C(F)(F)F)cc4c(=O)n3CC[C@H]21 (racemic) | 0.34 µM | – | –
CN1CCC[C@H]2c3nc4cc(-c5ccccc5)c(Cl)cc4c(=O)n3CC[C@H]21 (racemic) | 3.4 µM | > 20 µM | –
CN1CCC[C@H]2c3nc4ccc(Cl)cc4c(=O)n3CC[C@@H]21 | 4 µM | – | selectivity ratio [1]: > 5
CN(C)CC(=O)N1CCC[C@@H]2c3nc4cc(Cl)c(Cl)cc4c(=O)n3CC[C@H]21 (racemic) | 0.72 µM | > 20 µM | –
COc1ccc2c(=O)n3c(nc2c1)[C@@H]1CCCN(C)[C@@H]1CC3 (racemic) | 1.8 µM | – | –
O=c1c2cc(Cl)c(Cl)cc2nc2n1CC[C@@H]1[C@@H]2CCCN1CC1CCOCC1 (racemic) | 0.007 µM | > 20 µM | t1/2 [2]: 67.2 min
COc1ccc2nc3n(c(=O)c2c1)CC[C@@H]1[C@@H]3CCCN1C (racemic) | 7.3 µM | – | –

Reference: ChEMBL document CHEMBL5608261, “Pharmacophore Establishment and Optimization of Saturated 1,6-Naphthyridine-Fused Quinazolinones that Inhibit Meningoencephalitis-Causing Naegleria fowleri” (J Med Chem, 2024)
